Measured values published in ChEMBL document CHEMBL1144572, “Synthesis and biological evaluation of gamma-aminophosphonates as potent, subtype-selective sphingosine 1-phosphate receptor agonists and antagonists” (Bioorg Med Chem, 2007).
Activity calls are given as the source filed them. No cut-off for these calls is given here.

What was measured:
[1] = target: T1, Sphingosine 1-phosphate receptor 2 (Homo sapiens, UniProt O95136); test: Activity at human S1P2 receptor expressed in HEK293T cells by [35S]GTP-gamma-S binding assay; format: functional, cell-based; details: for Activity: HEK-293T
T1 sequence (O95136 whole entry): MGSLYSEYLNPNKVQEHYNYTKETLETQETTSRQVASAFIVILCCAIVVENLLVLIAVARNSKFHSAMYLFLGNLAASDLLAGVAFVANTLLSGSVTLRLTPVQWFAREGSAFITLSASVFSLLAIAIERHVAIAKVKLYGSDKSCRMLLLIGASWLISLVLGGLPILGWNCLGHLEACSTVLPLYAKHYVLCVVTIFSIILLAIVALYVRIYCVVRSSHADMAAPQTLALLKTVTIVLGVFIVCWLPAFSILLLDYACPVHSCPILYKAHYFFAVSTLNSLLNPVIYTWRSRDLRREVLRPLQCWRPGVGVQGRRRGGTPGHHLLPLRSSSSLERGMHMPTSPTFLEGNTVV
Method in brief: (§1)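 Individual human S1P receptor subtypes and individual G protein subunits forced into expression in HEK293T cells; receptor-dependent [γ-35S]GTP binding measured in vitro. EC50 in nM as the mean of at least three experiments.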

[2] = target: T2, Sphingosine 1-phosphate receptor 3 (Homo sapiens, UniProt Q99500); test: Efficacy at human S1P3 receptor expressed in HEK293T cells relative to S1P; format: functional, cell-based; details: HEK-293T
T2 sequence (Q99500 whole entry): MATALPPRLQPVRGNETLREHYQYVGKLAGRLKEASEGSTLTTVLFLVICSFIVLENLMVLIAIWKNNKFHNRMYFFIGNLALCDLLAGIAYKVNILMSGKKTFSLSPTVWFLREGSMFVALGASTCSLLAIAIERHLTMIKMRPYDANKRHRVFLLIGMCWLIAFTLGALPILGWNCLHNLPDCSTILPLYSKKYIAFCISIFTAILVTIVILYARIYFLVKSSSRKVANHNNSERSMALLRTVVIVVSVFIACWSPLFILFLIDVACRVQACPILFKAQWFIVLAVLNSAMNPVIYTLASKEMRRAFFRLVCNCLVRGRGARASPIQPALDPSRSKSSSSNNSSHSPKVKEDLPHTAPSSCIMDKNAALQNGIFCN
Method in brief: (§2)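 Individual human S1P receptor subtypes co-expressed with individual G protein subunits in HEK293T cells; [γ-35S]GTP binding. Emax normalized to the maximal activation by endogenous S1P at each receptor.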

[3] = target: T3, Sphingosine 1-phosphate receptor 1 (Homo sapiens, UniProt P21453); test: Activity at human S1P1 receptor expressed in HEK293T cells by [35S]GTP-gamma-S binding assay; format: functional, cell-based, HEK-293T; details: for Activity: HEK-293T; method in brief: as §1
T3 sequence (P21453 whole entry): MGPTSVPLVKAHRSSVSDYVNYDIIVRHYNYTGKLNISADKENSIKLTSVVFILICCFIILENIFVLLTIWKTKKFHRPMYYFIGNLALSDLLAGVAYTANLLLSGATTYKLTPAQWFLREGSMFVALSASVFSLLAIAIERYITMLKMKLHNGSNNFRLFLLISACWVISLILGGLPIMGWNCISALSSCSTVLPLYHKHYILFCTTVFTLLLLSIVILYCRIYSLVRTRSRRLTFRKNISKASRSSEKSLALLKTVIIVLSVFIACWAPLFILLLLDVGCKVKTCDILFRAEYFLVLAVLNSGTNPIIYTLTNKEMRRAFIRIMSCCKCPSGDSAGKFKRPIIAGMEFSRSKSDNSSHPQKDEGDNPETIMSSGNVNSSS

[4] = target: T2, Sphingosine 1-phosphate receptor 3; test: Activity at human S1P3 receptor expressed in HEK293T cells by [35S]GTP-gamma-S binding assay; format: functional, cell-based, HEK-293T; details: for Activity: HEK-293T; method in brief: as §1
[5] = target: T3, Sphingosine 1-phosphate receptor 1; test: Efficacy at human S1P1 receptor expressed in HEK293T cells relative to S1P; format: functional, cell-based; details: HEK-293T; method in brief: as §2
[6] = target: T1, Sphingosine 1-phosphate receptor 2; test: Efficacy at human S1P2 receptor expressed in HEK293T cells relative to S1P; format: functional, cell-based; details: HEK-293T; method in brief: as §2
[7] = target: T4, Sphingosine 1-phosphate receptor 5 (Homo sapiens, UniProt Q9H228); test: Activity at human S1P5 receptor expressed in HEK293T cells by [35S]GTP-gamma-S binding assay; format: functional, cell-based, HEK-293T; method in brief: as §1
T4 sequence (Q9H228 whole entry): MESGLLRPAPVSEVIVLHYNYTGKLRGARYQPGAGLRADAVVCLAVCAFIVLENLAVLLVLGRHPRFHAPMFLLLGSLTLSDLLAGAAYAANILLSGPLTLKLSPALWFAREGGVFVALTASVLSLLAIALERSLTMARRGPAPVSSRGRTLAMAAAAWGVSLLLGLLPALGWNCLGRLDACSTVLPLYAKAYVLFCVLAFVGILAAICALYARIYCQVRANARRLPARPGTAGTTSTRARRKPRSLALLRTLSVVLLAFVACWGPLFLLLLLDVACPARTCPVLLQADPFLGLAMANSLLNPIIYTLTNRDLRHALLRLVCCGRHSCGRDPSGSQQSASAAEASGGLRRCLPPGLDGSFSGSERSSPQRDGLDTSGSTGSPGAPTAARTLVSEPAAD

[8] = target: T5, Sphingosine 1-phosphate receptor 4 (Homo sapiens) (UniProt O95977); test: Efficacy at human S1P4 receptor expressed in HEK293T cells relative to S1P; format: functional, cell-based; details: HEK-293T; method in brief: as §2
T5 sequence (whole entry): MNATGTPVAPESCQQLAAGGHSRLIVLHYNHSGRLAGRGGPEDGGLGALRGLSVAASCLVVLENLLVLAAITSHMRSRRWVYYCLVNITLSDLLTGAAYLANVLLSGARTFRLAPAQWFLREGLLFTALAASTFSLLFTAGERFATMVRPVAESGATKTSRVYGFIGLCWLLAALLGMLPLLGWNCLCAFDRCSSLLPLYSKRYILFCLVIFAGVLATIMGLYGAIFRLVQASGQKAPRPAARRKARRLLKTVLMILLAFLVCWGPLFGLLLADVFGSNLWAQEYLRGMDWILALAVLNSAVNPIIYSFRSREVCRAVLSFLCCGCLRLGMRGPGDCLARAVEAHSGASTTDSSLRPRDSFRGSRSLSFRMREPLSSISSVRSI

[9] = target: T4, Sphingosine 1-phosphate receptor 5; test: Efficacy at human S1P5 receptor expressed in HEK293T cells relative to S1P; format: functional, cell-based; details: HEK-293T; method in brief: as §2
[10] = target: T6, Sphingosine 1-phosphate receptor 4 (Homo sapiens, UniProt O95977); test: Activity at human S1P4 receptor expressed in HEK293T cells by [35S]GTP-gamma-S binding assay; format: functional, cell-based, HEK-293T; method in brief: as §1
T6 sequence (O95977 whole entry): T5 sequence (whole entry)

[11] = test system: Mus musculus; test: Effect on vascular permeability in C57BL/6 mouse assessed as capillary leakage in kidney at 25 mg/kg by Evans blue extravasation assay; format: functional, organism-based; parameters: dose 25 mg/kg
Method in brief: (§3)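 C57BL/6 mice given compound (25 mg/kg) or vehicle (2% hydroxypropyl β-cyclodextrin) two hours before 2% Evans blue dye (20 mg/kg) via jugular vein. Tissues harvested 30 min later. Dye extracted into formamide, read spectrometrically and quantified against a standard curve. n = 4 per group, mean ± SE, compared with vehicle.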

[12] = test system: Mus musculus; test: Inhibition of VPC44152-evoked lymphopenia in mouse at 22 mg/kg; format: functional, organism-based; parameters: dose 22 mg/kg
[13] = test system: Mus musculus; test: Effect on vascular permeability in C57BL/6 mouse assessed as capillary leakage in lung at 25 mg/kg by Evans blue extravasation assay; format: functional, organism-based; parameters: dose 25 mg/kg; method in brief: as §3
[14] = target: T3, Sphingosine 1-phosphate receptor 1; test: Displacement of [32P]S1P from human S1P1 receptor expressed in HEK293T cells; format: cell-based, HEK-293T
[15] = target: T2, Sphingosine 1-phosphate receptor 3; test: Displacement of [32P]S1P from human S1P3 receptor expressed in HEK293T cells; format: cell-based, HEK-293T

Activity [1]	ECmax [2]	EC50 [3]	EC50 [4]	Activity [5]	ECmax [6]	Activity [3]	Activity [4]	EC50 [1]	EC50 [7]	ECmax [8]	ECmax [9]	EC50 [10]	Ki [14]	Ki [15]	Activity ([7]; HEK-293T)	Structure (SMILES)	Activity [11]	Activity [12]	Activity [13]
inactive	0.3	1200 nM	15000 nM	inactive	0											CCCCCCCCc1ccc(NC(=O)[C@@H](N)CCP(=O)(O)O)cc1			
	0.53	140 nM	100 nM		0.5			530 nM	47 nM	0.9	0.5	150 nM				CCCCCCCCc1ccc(OC[C@H](N)CCP(=O)(O)O)cc1			
inactive	0	68 nM			0		inactive		31 nM	0.71	0.41	147 nM				CCCCCCCCc1ccc(OC[C@@H](N)CCP(=O)(O)O)cc1			
inactive	0.38	27 nM	270 nM		0				76 nM	0.8	0.64	2300 nM				CCCCCCCCc1ccc(NC(=O)[C@H](N)CCP(=O)(O)O)cc1			
inactive	0	33 nM			0		inactive			0.45	0	440000 nM			inactive	CCCCCCCCc1ccc(OC[C@@H](O)CCP(=O)(O)O)cc1			

The remaining lines, values behind:

Structure (SMILES)	Activity [1]	ECmax [2]	EC50 [3]	EC50 [4]	Activity [5]	ECmax [6]	Activity [3]	Activity [4]	EC50 [1]	EC50 [7]	ECmax [8]	ECmax [9]	EC50 [10]	Ki [14]	Ki [15]	Activity ([7]; HEK-293T)	Activity [11]	Activity [12]	Activity [13]
CCCCCCCc1cccc(NC(=O)[C@H](N)CCP(=O)(O)O)c1		0					inactive	inactive											
CCCCCCCCCCc1ccc(NC(=O)[C@H](N)CCP(=O)(O)O)cc1		0.88	3.6 nM	43 nM		0.5			270 nM	30 nM	0.67	0.77	230 nM						
CCCCCCCCc1cccc(NC[C@H](N)CCP(=O)(O)O)c1	inactive	0	30 nM			0		inactive		41 nM	1.18	0.61	340 nM						
CCCCCCCCc1cccc(NC(=O)[C@@H](N)CCP(=O)(O)O)c1	inactive	0				0	inactive	inactive											
CCCCCCCCc1cccc(NC(=O)[C@H](N)CCP(=O)(O)O)c1	inactive	0				0	inactive	inactive		33 nM	1.42	0.73	6100 nM	30 nM	300 nM		Active	Active	Active
CCCCCCCCc1ccc(CCC(N)(CO)COP(=O)(O)O)cc1 (stereo not drawn)	inactive	0.5				0					0.9	0.56	4 nM						
CCCCCCCCCCc1ccc(NC(=O)[C@H](N)CC(F)P(=O)(O)O)cc1 (stereo partly drawn)		0.96	2.1 nM	23 nM		0.47			490 nM										
